Data: ChEMBL document CHEMBL2203068, “Antibacterial butenolides from the Korean tunicate Pseudodistoma antinboja” (2012)
In brackets after ≈: the same amount, converted by molar mass. Activity calls are given as the source filed them. No cut-off for these calls is given here.

Key:
Klebsiella pneumoniae = assay: Antimicrobial activity against Klebsiella pneumoniae ATCC 4352 incubated for 24 hrs by microtiter broth dilution method; format: functional, organism-based
Outline: (§1)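 Two-fold serial dilutions of compounds in DMSO were added to Mueller Hinton broth in 96-well microtiter plates (final 0.64% DMSO). Wells were inoculated with overnight bacterial culture at 5 × 10⁵ cfu/mL and incubated at 37 °C for 24 h. The MIC was the lowest concentration with no visible growth.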

Salmonella typhimurium = assay: Antimicrobial activity against Salmonella typhimurium ATCC 14028 incubated for 24 hrs by microtiter broth dilution method; format: functional, organism-based; conditions: Salmonella enterica subsp. enterica serovar Typhimurium; outline: as §1
Escherichia coli = assay: Antimicrobial activity against Escherichia coli ATCC 11775 incubated for 24 hrs by microtiter broth dilution method; format: functional, organism-based; outline: as §1
Staphylococcus aureus [1] = assay: Antimicrobial activity against Staphylococcus aureus ATCC 6538 incubated for 24 hrs by microtiter broth dilution method; format: functional; outline: as §1
[2] = tested on: Staphylococcus epidermidis; assay: Antimicrobial activity against Staphylococcus epidermidis ATCC 12228 incubated for 24 hrs by microtiter broth dilution method; format: functional; outline: as §1
Kocuria rhizophila = assay: Antimicrobial activity against Kocuria rhizophila ATCC 9341 incubated for 24 hrs by microtiter broth dilution method; format: functional; outline: as §1
Bacillus subtilis = assay: Antimicrobial activity against Bacillus subtilis ATCC 6633 incubated for 24 hrs by microtiter broth dilution method; format: functional; outline: as §1
Staphylococcus aureus [3] = assay: Antimicrobial activity against methicillin-sensitive Staphylococcus aureus CCARM 0027 incubated for 24 hrs by microtiter broth dilution method; format: functional; conditions: CCARM 0027, 24 h
Outline: (§2)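 Two-fold serial dilutions of compound in DMSO were made in Mueller Hinton broth in 96-well microtiter plates, with 0.64% DMSO final. Each well was inoculated with an overnight bacterial culture at 5 × 10⁵ cfu/mL and incubated at 37 °C for 24 h. MIC was the lowest concentration showing no visible growth.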

Staphylococcus aureus [4] = assay: Antimicrobial activity against methicillin-sensitive Staphylococcus aureus CCARM 0204 incubated for 24 hrs by microtiter broth dilution method; format: functional; conditions: CCARM 0204, 24 h; outline: as §2
Staphylococcus aureus [5] = assay: Antimicrobial activity against methicillin-sensitive Staphylococcus aureus CCARM 0205 incubated for 24 hrs by microtiter broth dilution method; format: functional; conditions: CCARM 0205, 24 h; outline: as §2
Staphylococcus aureus [6] = assay: Antimicrobial activity against methicillin-sensitive Staphylococcus aureus CCARM 3640 incubated for 24 hrs by microtiter broth dilution method; format: functional; conditions: CCARM 3640, 24 h; outline: as §2
Staphylococcus aureus [7] = assay: Antimicrobial activity against methicillin-resistant Staphylococcus aureus CCARM 3089 incubated for 24 hrs by microtiter broth dilution method; format: functional; conditions: CCARM 3089, 24 h; outline: as §2
Staphylococcus aureus [8] = assay: Antimicrobial activity against methicillin-resistant Staphylococcus aureus CCARM 3090 incubated for 24 hrs by microtiter broth dilution method; format: functional; conditions: CCARM 3090, 24 h; outline: as §2
Staphylococcus aureus [9] = assay: Antimicrobial activity against methicillin-resistant Staphylococcus aureus CCARM 3634 incubated for 24 hrs by microtiter broth dilution method; format: functional; conditions: CCARM 3634, 24 h; outline: as §2
Staphylococcus aureus [10] = assay: Antimicrobial activity against methicillin-resistant Staphylococcus aureus CCARM 3635 incubated for 24 hrs by microtiter broth dilution method; format: functional; conditions: CCARM 3635, 24 h; outline: as §2

| Compound | MIC (Klebsiella pneumoniae) | MIC (Salmonella typhimurium) | MIC (Escherichia coli) | MIC (Staphylococcus aureus [1]; ATCC 6538, 24 h) [µg/mL] | MIC ([2]; ATCC 12228, 24 h) [µg/mL] | MIC (Kocuria rhizophila; ATCC 9341, 24 h) [µg/mL] | MIC (Bacillus subtilis; ATCC 6633, 24 h) [µg/mL] | MIC (Staphylococcus aureus [3]) [µg/mL] | MIC (Staphylococcus aureus [4]) [µg/mL] | MIC (Staphylococcus aureus [5]) [µg/mL] | MIC (Staphylococcus aureus [6]) [µg/mL] | MIC (Staphylococcus aureus [7]) [µg/mL] | MIC (Staphylococcus aureus [8]) [µg/mL] | MIC (Staphylococcus aureus [9]) [µg/mL] | MIC (Staphylococcus aureus [10]) [µg/mL] | MIC (Staphylococcus aureus [1]) [µg/mL] | MIC [2] [µg/mL] | MIC (Kocuria rhizophila) [µg/mL] | MIC (Bacillus subtilis) [µg/mL] |
| --- | --- | --- | --- | --- | --- | --- | --- | --- | --- | --- | --- | --- | --- | --- | --- | --- | --- | --- | --- |
| O=C1O/C(=C\c2ccc(O)c(Br)c2)C(c2cc(Br)c(O)c(Br)c2)=C1C(=O)c1cc(Br)c(O)c(Br)c1 [CADIOLIDE D] | inactive | inactive | inactive | 6.3 (≈ 7.93 µM) | 0.8 (≈ 1.01 µM) | 1.6 (≈ 2.01 µM) | 6.3 (≈ 7.93 µM) | 0.5 (≈ 0.629 µM) | 0.5 (≈ 0.629 µM) | 0.25 (≈ 0.315 µM) | 0.25 (≈ 0.315 µM) | 0.5 (≈ 0.629 µM) | 0.25 (≈ 0.315 µM) | 1 (≈ 1.26 µM) | 0.25 (≈ 0.315 µM) | – | – | – | – |
| O=C1O/C(=C\c2ccc(O)c(Br)c2)C(c2ccc(O)c(Br)c2)=C1C(=O)c1cc(Br)c(O)c(Br)c1 [CADIOLIDE C] | inactive | inactive | inactive | 0.4 (≈ 0.559 µM) | 0.4 (≈ 0.559 µM) | 0.2 (≈ 0.279 µM) | 3.1 (≈ 4.33 µM) | 0.5 (≈ 0.698 µM) | 0.25 (≈ 0.349 µM) | 0.25 (≈ 0.349 µM) | < 0.13 | 0.5 (≈ 0.698 µM) | 0.25 (≈ 0.349 µM) | 0.5 (≈ 0.698 µM) | < 0.13 | – | – | – | – |
| O=C1O/C(=C\c2cc(Br)c(O)c(Br)c2)C(c2ccc(O)c(Br)c2)=C1C(=O)c1cc(Br)c(O)c(Br)c1 [CADIOLIDE E] | inactive | inactive | inactive | 3.1 (≈ 3.9 µM) | 6.3 (≈ 7.93 µM) | 0.2 (≈ 0.252 µM) | 3.1 (≈ 3.9 µM) | 2 (≈ 2.52 µM) | 2 (≈ 2.52 µM) | 4 (≈ 5.03 µM) | 0.25 (≈ 0.315 µM) | 1 (≈ 1.26 µM) | 1 (≈ 1.26 µM) | 2 (≈ 2.52 µM) | 0.5 (≈ 0.629 µM) | – | – | – | – |
| O=C1O/C(=C\c2cc(Br)c(O)c(Br)c2)C(c2cc(Br)c(O)c(Br)c2)=C1C(=O)c1cc(Br)c(O)c(Br)c1 [CADIOLIDE B] | inactive | inactive | inactive | 3.1 (≈ 3.55 µM) | 3.1 (≈ 3.55 µM) | 3.1 (≈ 3.55 µM) | 3.1 (≈ 3.55 µM) | 2 (≈ 2.29 µM) | 1 (≈ 1.14 µM) | 2 (≈ 2.29 µM) | 1 (≈ 1.14 µM) | 1 (≈ 1.14 µM) | 1 (≈ 1.14 µM) | 1 (≈ 1.14 µM) | 0.5 (≈ 0.572 µM) | – | – | – | – |
| O=C1C=C(c2ccc(O)c(Br)c2)/C(=C/c2cc(Br)c(O)c(Br)c2)O1 [RUBROLIDE J] | inactive | inactive | inactive | 3.1 (≈ 6 µM) | 0.8 (≈ 1.55 µM) | 6.3 (≈ 12.2 µM) | 1.6 (≈ 3.09 µM) | 2 (≈ 3.87 µM) | 2 (≈ 3.87 µM) | 1 (≈ 1.93 µM) | 2 (≈ 3.87 µM) | 4 (≈ 7.74 µM) | 2 (≈ 3.87 µM) | 2 (≈ 3.87 µM) | 2 (≈ 3.87 µM) | – | – | – | – |
| GENTAMICIN | – | – | – | – | – | – | – | – | – | – | – | – | – | – | – | < 0.02 | < 0.02 | 1.6 | 0.05 |
